Reference: ChEMBL document CHEMBL1777764, “Synthesis and evaluation of 1-(1H-indol-3-yl)ethanamine derivatives as new antibacterial agents” (Bioorg Med Chem, 2011)
Values after ≈ are worked out from the molar mass of the structure shown.

Key:
KB [1] = assay: Cytotoxicity against human KB cells at 1 uM; assay type: cell-based
HCT-116 [2] = assay: Cytotoxicity against human HCT116 cells at 10 uM; assay type: cell-based; conditions: hct-116, 10 µM
KB [3] = assay: Cytotoxicity against human KB cells at 10 uM; assay type: cell-based
Staphylococcus aureus [4] = assay: Antibacterial activity against Staphylococcus aureus CIP 103428 after 18 hrs by broth microdilution method; assay type: functional
In short: (§1)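 MIC by broth microdilution per ISO 20776-1:2006 and CLSI M07-A8. Inoculum 10^6 cfu/ml in Mueller-Hinton broth with compound serially diluted, final concentrations 2 to 128 ug/ml, duplicate rows, no-drug growth control. Incubation 18 h at 37 °C. MIC taken as lowest concentration giving complete inhibition of visible growth. Each compound tested at least twice.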

Staphylococcus aureus [5] = assay: Antibacterial activity against Staphylococcus aureus CIP 65.6 after 18 hrs by broth microdilution method; assay type: functional; in short: as §1
[6] = test system: Staphylococcus epidermidis; assay: Antibacterial activity against Staphylococcus epidermidis CIP 81.55 after 18 hrs by broth microdilution method; assay type: functional; in short: as §1
Staphylococcus aureus [7] = assay: Antibacterial activity against Staphylococcus aureus ATCC 25923 after 18 hrs by broth microdilution method; assay type: functional; in short: as §1
Staphylococcus aureus [8] = assay: Antibacterial activity against Staphylococcus aureus ATCC 6538 after 18 hrs by broth microdilution method; assay type: functional; in short: as §1
[9] = test system: Staphylococcus epidermidis; assay: Antibacterial activity against Staphylococcus epidermidis CIP 103627 after 18 hrs by broth microdilution method; assay type: functional; in short: as §1
[10] = test system: Staphylococcus epidermidis; assay: Antibacterial activity against Staphylococcus epidermidis ATCC 12228 after 18 hrs by broth microdilution method; assay type: functional; in short: as §1
Staphylococcus aureus [11] = assay: Antibacterial activity against Staphylococcus aureus ATCC 9144 after 18 hrs by broth microdilution method; assay type: functional; in short: as §1
MRC5 [12] = assay: Cytotoxicity against human MRC5 cells at 10 uM; assay type: cell-based; conditions: mrc5, 10 µM
Staphylococcus aureus [13] = assay: Antibacterial activity against Staphylococcus aureus ATCC 29213 after 18 hrs by broth microdilution method; assay type: functional; in short: as §1
HCT-116 [14] = assay: Cytotoxicity against human HCT116 cells at 1 uM; assay type: cell-based; conditions: hct-116, 1 µM
MRC5 [15] = assay: Cytotoxicity against human MRC5 cells at 1 uM; assay type: cell-based; conditions: mrc5, 1 µM
Staphylococcus aureus [16] = assay: Antibacterial activity against methicillin-resistant Staphylococcus aureus ATCC 33592 after 18 hrs by broth microdilution method; assay type: functional
In short: (§2)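 Broth microdilution following ISO 20776-1:2006 and CLSI M07-A8, in Mueller-Hinton broth. Inoculum was 10^6 cfu/ml, with compound serial dilutions spanning 2 to 128 ug/ml and a compound-free growth control well. Plates were incubated 18 h at 37 °C. MIC was the lowest concentration giving complete inhibition of visible growth. Each compound was tested at least twice.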

Streptococcus pneumoniae [17] = assay: Antibacterial activity against Streptococcus pneumoniae ATCC 49619 after 18 hrs by broth microdilution method; assay type: functional; conditions: ATCC 49619, 18 h
In short: (§3)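 MIC by broth microdilution per ISO 20776-1:2006 and CLSI M07-A8. Inoculum 10^6 cfu/ml in Mueller-Hinton broth […]. Compound serially diluted, final 2 to 128 ug/ml, duplicate rows, no-drug growth control. Read after 18 h at 37 °C as lowest concentration fully inhibiting visible growth. At least two experiments.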

Staphylococcus aureus [18] = assay: Antibacterial activity against vancomycin intermediate Staphylococcus aureus […] after 18 hrs by broth microdilution method; assay type: functional; in short: as §2
Staphylococcus aureus [19] = assay: Antibacterial activity against methicillin-resistant Staphylococcus aureus CIP 65.25 after 18 hrs by broth microdilution method; assay type: functional; in short: as §2
Streptococcus pneumoniae [20] = assay: Antibacterial activity against Streptococcus pneumoniae ATCC 6303 after 18 hrs by broth microdilution method; assay type: functional; conditions: ATCC 6303, 18 h; in short: as §3
Escherichia coli = assay: Antibacterial activity against Escherichia coli ATCC 25922 after 18 hrs by broth microdilution method; assay type: functional; in short: as §2

For `CC(C)CC(NO)c1c[nH]c2ccc(I)cc12` (stereo not drawn), the Activity (KB [1]) was “Non-toxic”, the Activity (HCT-116 [2]) was “Non-toxic” and the Activity (KB [3]) was “Non-toxic”. For the same compound, the MIC (Staphylococcus aureus [4]; CIP 103428, 18 h) was 32 µg/mL (≈ 93 µM), the MIC (Staphylococcus aureus [5]; CIP 65.6, 18 h) was 32 µg/mL (≈ 93 µM) and the MIC ([6]; CIP 81.55, 18 h) was 16 µg/mL (≈ 46.5 µM). The MIC (Staphylococcus aureus [7]; ATCC 25923, 18 h) was 32 µg/mL (≈ 93 µM), the MIC (Staphylococcus aureus [8]; ATCC 6538, 18 h) was 32 µg/mL (≈ 93 µM) and the MIC ([9]; CIP 103627, 18 h) was 16 µg/mL (≈ 46.5 µM). For the same compound, the MIC ([10]; ATCC 12228, 18 h) was 16 µg/mL (≈ 46.5 µM), the MIC (Staphylococcus aureus [11]; ATCC 9144, 18 h) was 32 µg/mL (≈ 93 µM) and the Activity (MRC5 [12]) was “Non-toxic”. The MIC (Staphylococcus aureus [13]; ATCC 29213, 18 h) was 32 µg/mL (≈ 93 µM), the Activity (HCT-116 [14]) was “Non-toxic” and the Activity (MRC5 [15]) was “Non-toxic”.
With `CC(C)CC(NO)c1c[nH]c2ccc(F)cc12` (stereo not drawn) the Activity (KB [1]) was “Non-toxic”, the Activity (HCT-116 [2]) was “Non-toxic” and the Activity (KB [3]) was “Non-toxic”. It also gave an MIC (Staphylococcus aureus [4]; CIP 103428, 18 h) of 32 µg/mL (≈ 135 µM), an MIC (Staphylococcus aureus [5]; CIP 65.6, 18 h) of 32 µg/mL (≈ 135 µM) and an MIC ([6]; CIP 81.55, 18 h) of 32 µg/mL (≈ 135 µM). For the same compound, the MIC (Staphylococcus aureus [7]; ATCC 25923, 18 h) was 32 µg/mL (≈ 135 µM), the MIC (Staphylococcus aureus [8]; ATCC 6538, 18 h) was 32 µg/mL (≈ 135 µM) and the MIC ([9]; CIP 103627, 18 h) was 32 µg/mL (≈ 135 µM). The MIC ([10]; ATCC 12228, 18 h) was 32 µg/mL (≈ 135 µM), the MIC (Staphylococcus aureus [11]; ATCC 9144, 18 h) was 32 µg/mL (≈ 135 µM) and the Activity (MRC5 [12]) was “Non-toxic”. For the same compound, the MIC (Staphylococcus aureus [13]; ATCC 29213, 18 h) was 32 µg/mL (≈ 135 µM), the Activity (HCT-116 [14]) was “Non-toxic” and the Activity (MRC5 [15]) was “Non-toxic”.
In the case of `CC(C)(C)OC(=O)NCC(c1c[nH]c2cc(Br)ccc12)N(O)Cc1ccccc1` (stereo not drawn), the MIC (Staphylococcus aureus [16]; ATCC 33592, 18 h) is reported as 16 µg/mL (≈ 34.8 µM), the MIC (Streptococcus pneumoniae [17]) is reported as greater than 128 µg/mL and the Activity (KB [1]) is reported as “Non-toxic”. For the same compound, the Activity (HCT-116 [2]) was “Non-toxic”, the Activity (KB [3]) was “Non-toxic” and the MIC (Staphylococcus aureus [4]; CIP 103428, 18 h) was 8 µg/mL (≈ 17.4 µM). It also gave an MIC (Staphylococcus aureus [18]) of 16 µg/mL (≈ 34.8 µM), an MIC (Staphylococcus aureus [19]; CIP 65.25, 18 h) of 16 µg/mL (≈ 34.8 µM) and an MIC (Staphylococcus aureus [5]; CIP 65.6, 18 h) of 8 µg/mL (≈ 17.4 µM). It also gave an MIC ([6]; CIP 81.55, 18 h) of 16 µg/mL (≈ 34.8 µM), an MIC (Staphylococcus aureus [7]; ATCC 25923, 18 h) of 8 µg/mL (≈ 17.4 µM) and an MIC (Staphylococcus aureus [8]; ATCC 6538, 18 h) of 8 µg/mL (≈ 17.4 µM). It also gave an MIC ([9]; CIP 103627, 18 h) of 16 µg/mL (≈ 34.8 µM), an MIC ([10]; ATCC 12228, 18 h) of 16 µg/mL (≈ 34.8 µM) and an MIC (Streptococcus pneumoniae [20]) greater than 128 µg/mL. The MIC (Staphylococcus aureus [11]; ATCC 9144, 18 h) was 8 µg/mL (≈ 17.4 µM), the Activity (MRC5 [12]) was “Non-toxic” and the MIC (Staphylococcus aureus [13]; ATCC 29213, 18 h) was 8 µg/mL (≈ 17.4 µM). For the same compound, the Activity (HCT-116 [14]) was “Non-toxic” and the Activity (MRC5 [15]) was “Non-toxic”.
For `CC(C)CC(NO)c1c[nH]c2ccccc12` (stereo not drawn), the Activity (KB [1]) was “Non-toxic”, the Activity (HCT-116 [2]) was “Non-toxic” and the Activity (KB [3]) was “Non-toxic”. The MIC (Staphylococcus aureus [4]; CIP 103428, 18 h) was 64 µg/mL (≈ 293 µM), the MIC (Staphylococcus aureus [5]; CIP 65.6, 18 h) was 64 µg/mL (≈ 293 µM) and the MIC ([6]; CIP 81.55, 18 h) was 32 µg/mL (≈ 147 µM). For the same compound, the MIC (Staphylococcus aureus [7]; ATCC 25923, 18 h) was 64 µg/mL (≈ 293 µM), the MIC (Staphylococcus aureus [8]; ATCC 6538, 18 h) was 64 µg/mL (≈ 293 µM) and the MIC ([9]; CIP 103627, 18 h) was 32 µg/mL (≈ 147 µM). The MIC ([10]; ATCC 12228, 18 h) was 32 µg/mL (≈ 147 µM), the MIC (Staphylococcus aureus [11]; ATCC 9144, 18 h) was 64 µg/mL (≈ 293 µM) and the Activity (MRC5 [12]) was “Non-toxic”. For the same compound, the MIC (Staphylococcus aureus [13]; ATCC 29213, 18 h) was 64 µg/mL (≈ 293 µM), the Activity (HCT-116 [14]) was “Non-toxic” and the Activity (MRC5 [15]) was “Non-toxic”.
In the case of `CC(NO)c1c[nH]c2ccc(Cl)cc12` (stereo not drawn), the Activity (KB [1]) is reported as “Non-toxic”, the Activity (HCT-116 [2]) is reported as “Non-toxic” and the Activity (KB [3]) is reported as “Non-toxic”. It also gave an MIC (Staphylococcus aureus [4]; CIP 103428, 18 h) of 32 µg/mL (≈ 152 µM), an MIC (Staphylococcus aureus [5]; CIP 65.6, 18 h) of 32 µg/mL (≈ 152 µM) and an MIC ([6]; CIP 81.55, 18 h) of 16 µg/mL (≈ 76 µM). For the same compound, the MIC (Staphylococcus aureus [7]; ATCC 25923, 18 h) was 32 µg/mL (≈ 152 µM), the MIC (Staphylococcus aureus [8]; ATCC 6538, 18 h) was 32 µg/mL (≈ 152 µM) and the MIC ([9]; CIP 103627, 18 h) was 16 µg/mL (≈ 76 µM). For the same compound, the MIC ([10]; ATCC 12228, 18 h) was 16 µg/mL (≈ 76 µM), the MIC (Staphylococcus aureus [11]; ATCC 9144, 18 h) was 32 µg/mL (≈ 152 µM) and the Activity (MRC5 [12]) was “Non-toxic”. The MIC (Staphylococcus aureus [13]; ATCC 29213, 18 h) was 32 µg/mL (≈ 152 µM), the Activity (HCT-116 [14]) was “Non-toxic” and the Activity (MRC5 [15]) was “Non-toxic”.
In the case of GENTAMICIN, the MIC (Staphylococcus aureus [16]) is reported as 0.25 µg/mL, the MIC (Staphylococcus aureus [4]) is reported as 0.125 µg/mL and the MIC (Staphylococcus aureus [18]) is reported as greater than 64 µg/mL. For the same compound, the MIC (Staphylococcus aureus [19]) was 0.25 µg/mL, the MIC (Staphylococcus aureus [5]) was 0.125 µg/mL and the MIC [6] was 0.125 µg/mL. For the same compound, the MIC (Staphylococcus aureus [7]) was 0.125 µg/mL, the MIC (Staphylococcus aureus [8]) was 0.125 µg/mL and the MIC [9] was 0.125 µg/mL. It also gave an MIC [10] of 0.125 µg/mL, an MIC (Staphylococcus aureus [11]) of 0.125 µg/mL and an MIC (Escherichia coli) of 1 µg/mL. The MIC (Staphylococcus aureus [13]) was 0.125 µg/mL.
`CC(C)CC(NO)c1c[nH]c2ccc(Br)cc12` (stereo not drawn) was tested, and the Activity (KB [1]) was “Non-toxic”, the Activity (HCT-116 [2]) was “Non-toxic” and the Activity (KB [3]) was “Non-toxic”. For the same compound, the MIC (Staphylococcus aureus [4]; CIP 103428, 18 h) was 32 µg/mL (≈ 108 µM), the MIC (Staphylococcus aureus [5]; CIP 65.6, 18 h) was 32 µg/mL (≈ 108 µM) and the MIC ([6]; CIP 81.55, 18 h) was 16 µg/mL (≈ 53.8 µM). For the same compound, the MIC (Staphylococcus aureus [7]; ATCC 25923, 18 h) was 32 µg/mL (≈ 108 µM), the MIC (Staphylococcus aureus [8]; ATCC 6538, 18 h) was 32 µg/mL (≈ 108 µM) and the MIC ([9]; CIP 103627, 18 h) was 16 µg/mL (≈ 53.8 µM). The MIC ([10]; ATCC 12228, 18 h) was 16 µg/mL (≈ 53.8 µM), the MIC (Staphylococcus aureus [11]; ATCC 9144, 18 h) was 32 µg/mL (≈ 108 µM) and the Activity (MRC5 [12]) was “Non-toxic”. For the same compound, the MIC (Staphylococcus aureus [13]; ATCC 29213, 18 h) was 32 µg/mL (≈ 108 µM), the Activity (HCT-116 [14]) was “Non-toxic” and the Activity (MRC5 [15]) was “Non-toxic”.
